# Experimental data: ChEMBL document CHEMBL2029262, “Receptor-ligand interaction-based virtual screening for novel Eg5/kinesin spindle protein inhibitors” (J Med Chem, 2012)
# Calls of active or inactive are those of the source. No cut-off for these calls is given here.
# What was measured:
# DU-145 [1] = assay: Growth inhibition of human DU145 cells after 2 days by MTT assay; format: functional
# How it was run: (§1)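 DU145 or HT29 cells in RPMI 1640 with 10% heat-inactivated FBS, 37 °C, 5% CO2. Seeded at 3 × 10^3 cells/well, exposed to a range of compound concentrations in duplicate for two days. Read-out was MTT-type tetrazolium dye for up to 4 h, overnight solubilization of formazan, then OD at 570 nm. GI50 was derived.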
# [2] = target: T1, Kinesin-like protein KIF11 (Homo sapiens) (UniProt P52732); assay: (§2) Inhibition of Eg5 ATPase activity by pyruvate kinase/lactate dehydrogenase-linked assay; set-up: concentration or dose not given beside the values
# T1 sequence (whole entry): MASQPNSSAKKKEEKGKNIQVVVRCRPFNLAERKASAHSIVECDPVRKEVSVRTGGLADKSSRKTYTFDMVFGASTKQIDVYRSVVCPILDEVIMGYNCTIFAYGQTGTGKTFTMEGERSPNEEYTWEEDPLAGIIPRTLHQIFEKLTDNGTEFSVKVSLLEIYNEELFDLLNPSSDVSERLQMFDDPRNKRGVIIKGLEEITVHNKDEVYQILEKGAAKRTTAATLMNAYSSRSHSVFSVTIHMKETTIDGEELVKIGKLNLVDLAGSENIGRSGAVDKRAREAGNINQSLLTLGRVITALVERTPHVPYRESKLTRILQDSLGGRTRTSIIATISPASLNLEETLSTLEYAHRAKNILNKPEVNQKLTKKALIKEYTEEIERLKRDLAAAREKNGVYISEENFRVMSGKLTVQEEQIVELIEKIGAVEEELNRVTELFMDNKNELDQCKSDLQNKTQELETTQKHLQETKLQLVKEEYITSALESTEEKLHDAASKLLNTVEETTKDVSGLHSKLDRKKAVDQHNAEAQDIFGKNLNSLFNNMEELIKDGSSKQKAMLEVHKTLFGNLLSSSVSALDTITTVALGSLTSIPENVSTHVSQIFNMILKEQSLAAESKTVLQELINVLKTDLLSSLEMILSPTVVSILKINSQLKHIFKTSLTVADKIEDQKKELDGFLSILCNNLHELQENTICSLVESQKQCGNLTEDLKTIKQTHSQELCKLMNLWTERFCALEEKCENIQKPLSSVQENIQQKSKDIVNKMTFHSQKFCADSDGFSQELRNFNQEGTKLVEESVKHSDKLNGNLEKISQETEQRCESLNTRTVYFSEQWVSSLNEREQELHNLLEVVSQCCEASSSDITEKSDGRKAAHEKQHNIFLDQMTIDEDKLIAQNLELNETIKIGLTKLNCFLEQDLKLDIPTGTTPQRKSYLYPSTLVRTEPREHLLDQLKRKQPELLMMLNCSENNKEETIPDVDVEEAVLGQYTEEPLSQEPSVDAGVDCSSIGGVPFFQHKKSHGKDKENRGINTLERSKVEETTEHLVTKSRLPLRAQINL
# How it was run: (§3)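 Basal steady-state ATPase of 200 nM Eg5 2–368, measured by pyruvate kinase/lactate dehydrogenase coupling in ACES buffer pH 6.9 with Mg acetate, EGTA, EDTA and β-mercaptoethanol, at 25 °C with up to 2.0% DMSO. STLC was the positive control. Each concentration was run in triplicate and reported as mean ± SD to give IC50.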
# [3] = target: T2, Kinesin-like protein KIF11 (Homo sapiens, UniProt P52732); assay: as §2; how it was run: as §3
# T2 sequence (P52732 whole entry): T1 sequence (whole entry)
# HT-29 = assay: Growth inhibition of human HT-29 cells after 2 days by MTT assay; format: functional; how it was run: as §1
# [4] = target: T3, Kinesin heavy chain isoform 5A (Homo sapiens, UniProt Q12840); assay: Inhibition of human Kif5A ATPase activity by pyruvate kinase/lactate dehydrogenase-linked assay
# T3 sequence (Q12840 whole entry): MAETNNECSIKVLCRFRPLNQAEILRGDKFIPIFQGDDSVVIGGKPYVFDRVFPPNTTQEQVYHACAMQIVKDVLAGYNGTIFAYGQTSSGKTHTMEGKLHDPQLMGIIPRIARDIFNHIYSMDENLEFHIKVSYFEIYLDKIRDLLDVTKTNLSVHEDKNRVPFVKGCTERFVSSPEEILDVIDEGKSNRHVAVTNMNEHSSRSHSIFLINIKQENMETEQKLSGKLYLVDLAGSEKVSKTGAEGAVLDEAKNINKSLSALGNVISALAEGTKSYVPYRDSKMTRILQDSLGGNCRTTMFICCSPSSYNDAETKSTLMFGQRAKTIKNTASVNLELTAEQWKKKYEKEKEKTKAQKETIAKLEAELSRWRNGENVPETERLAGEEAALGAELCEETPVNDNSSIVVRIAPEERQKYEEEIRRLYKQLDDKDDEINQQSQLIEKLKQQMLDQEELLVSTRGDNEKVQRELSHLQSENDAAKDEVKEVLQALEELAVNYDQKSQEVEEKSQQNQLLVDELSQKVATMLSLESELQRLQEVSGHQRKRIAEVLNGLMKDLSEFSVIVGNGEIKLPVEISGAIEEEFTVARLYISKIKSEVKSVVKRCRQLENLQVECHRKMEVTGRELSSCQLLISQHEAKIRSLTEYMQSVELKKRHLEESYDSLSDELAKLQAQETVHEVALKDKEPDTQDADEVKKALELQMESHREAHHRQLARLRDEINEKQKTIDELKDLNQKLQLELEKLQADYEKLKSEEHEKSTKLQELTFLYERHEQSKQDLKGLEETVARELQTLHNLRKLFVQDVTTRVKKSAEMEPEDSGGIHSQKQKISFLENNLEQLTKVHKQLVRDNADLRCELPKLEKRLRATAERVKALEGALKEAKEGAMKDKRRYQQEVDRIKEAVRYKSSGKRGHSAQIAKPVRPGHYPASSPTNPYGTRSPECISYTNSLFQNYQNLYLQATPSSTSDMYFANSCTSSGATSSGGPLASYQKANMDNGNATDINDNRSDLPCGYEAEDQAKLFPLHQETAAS
# How it was run: (§4)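 HsKif5A or HsKif5C ATPase measured with the same pyruvate kinase/lactate dehydrogenase-linked format, at 25 °C in ACES buffer pH 6.9 with up to 2.0% DMSO. Concentrations were run in triplicate.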
# HeLa [5] = assay: Induction of monoastral spindle formation in human HeLa cells at 25 uM after 8 hrs by immunofluorescence assay; format: functional, cell-based
# How it was run: (§5)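 HeLa cells grown in D-MEM with 10% fetal calf serum on poly-D-lysine-coated coverslips and allowed to adhere at least 36 h. Compounds were diluted in medium from 25 mM DMSO stocks and applied for 8 h. Cells were fixed in 2% paraformaldehyde, permeabilized with 0.2% Triton X-100, and stained for β-tubulin and centromeres, with DAPI for DNA. Mitotic cells with monoastral versus bipolar spindles were counted by epifluorescence microscopy.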
# [6] = target: T4, Kinesin heavy chain isoform 5C (Homo sapiens, UniProt O60282); assay: Inhibition of human Kif5C ATPase activity by pyruvate kinase/lactate dehydrogenase-linked assay; how it was run: as §4
# T4 sequence (O60282 whole entry): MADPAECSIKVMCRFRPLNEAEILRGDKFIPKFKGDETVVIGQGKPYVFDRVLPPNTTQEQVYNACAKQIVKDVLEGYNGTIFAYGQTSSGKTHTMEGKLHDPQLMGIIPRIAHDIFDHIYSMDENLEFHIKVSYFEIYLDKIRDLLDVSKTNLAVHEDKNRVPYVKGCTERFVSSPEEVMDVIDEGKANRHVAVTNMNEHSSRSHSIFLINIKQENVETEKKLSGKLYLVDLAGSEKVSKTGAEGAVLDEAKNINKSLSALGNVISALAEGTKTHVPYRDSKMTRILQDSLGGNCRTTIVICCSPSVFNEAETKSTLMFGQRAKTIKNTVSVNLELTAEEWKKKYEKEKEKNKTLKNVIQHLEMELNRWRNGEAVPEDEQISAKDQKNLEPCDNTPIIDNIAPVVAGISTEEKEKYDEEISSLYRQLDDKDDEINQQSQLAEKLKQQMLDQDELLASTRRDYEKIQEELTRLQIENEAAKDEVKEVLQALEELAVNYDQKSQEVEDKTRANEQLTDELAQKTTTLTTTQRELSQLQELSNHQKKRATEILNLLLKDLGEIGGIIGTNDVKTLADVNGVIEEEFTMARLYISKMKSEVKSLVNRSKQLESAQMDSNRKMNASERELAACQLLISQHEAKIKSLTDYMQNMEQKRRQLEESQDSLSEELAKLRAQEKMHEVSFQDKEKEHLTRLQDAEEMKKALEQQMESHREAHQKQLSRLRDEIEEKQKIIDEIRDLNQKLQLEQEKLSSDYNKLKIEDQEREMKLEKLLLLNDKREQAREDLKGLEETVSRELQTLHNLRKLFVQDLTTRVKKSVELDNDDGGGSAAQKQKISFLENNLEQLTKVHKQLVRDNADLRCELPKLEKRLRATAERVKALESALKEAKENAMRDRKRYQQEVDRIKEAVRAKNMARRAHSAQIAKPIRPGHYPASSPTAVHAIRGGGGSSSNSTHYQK
# HeLa [7] = assay: Induction of monoastral spindle formation in human HeLa cells assessed as cells with misaligned chromosomes at 25 uM after 8 hrs by immunofluorescence assay; format: functional, cell-based
# DU-145 [8] = assay: Selectivity ratio of GI50 for human DU145 cells to GI50 for human HT29 cells; format: functional
# HeLa [9] = assay: Induction of monoastral spindle formation in human HeLa cells assessed as interphase cells with cortical MT bundles at 25 uM after 8 hrs by immunofluorescence assay; format: functional, cell-based
# HeLa [10] = assay: Induction of monoastral spindle formation in human HeLa cells at 50 uM after 8 hrs by immunofluorescence assay; format: functional; how it was run: as §5
GI50 (DU-145 [1]),inhibition ([2]; concentration not given here) [%],IC50 ([3]; read-out: IC50) [µM],GI50 (HT-29),IC50 [4],IC50 [6],"GI50 (DU-145 [1]; DU-145, 48 h) [µM]",inhibition [2],"GI50 (HT-29; HT-29, 48 h) [µM]",IC50 [3],IC50 ([4]; read-out: IC50) [µM],IC50 ([6]; read-out: IC50) [µM],Compound,Activity (HeLa [5]),Activity (HeLa [7]),RatioGI50 (DU-145 [8]),Activity (HeLa [9]),Activity (HeLa [10]) [%]
inactive,60,6.3,inactive,Not Active,Not Active,–,–,–,–,–,–,Cc1ccc2c(c1)-c1cc(C)nn1C(c1ccccc1F)N2 (stereo unspecified),inactive,–,–,–,–
–,–,–,–,–,–,> 100,inactive,33.7,–,–,–,COC(=O)c1c(NC(=O)c2ccccc2Br)sc(C)c1C,–,Active,–,–,–
inactive,80,79.1,inactive,Not Active,Not Active,–,–,–,–,–,–,COC(=O)c1c(C)oc2c1cc(NS(=O)(=O)c1ccc(C(=O)O)cc1)c1ccccc12,inactive,–,–,–,–
–,–,–,–,–,–,41.2,–,19.4,Not Active,–,–,Cc1cc(F)ccc1S(=O)(=O)N(C(=O)C1CCCCC1)c1ccc2oc(=O)sc2c1,inactive,–,–,–,–
–,80,0.6,–,Not Active,Not Active,31,–,16.7,–,–,–,Cc1ccsc1CCN1C(=S)N(c2ccc(F)cc2)C(=O)C1CC(=O)Nc1ccc(F)cc1 (stereo unspecified),Active,–,2,–,–
–,–,–,–,–,–,21,–,4.4,Not Active,–,–,O=C(O)CSc1cc(NS(=O)(=O)c2ccc(C(=O)O)cc2)c2ccccc2c1O,–,–,–,Active,–
–,60,2.4,–,Not Active,Not Active,42.3,–,19.6,–,–,–,COc1ccc(NC(=O)CC2C(=O)N(c3ccccc3)C(=S)N2CCc2sccc2C)cc1 (stereo unspecified),–,–,2,–,–
–,60,1,–,Not Active,Not Active,34.3,–,17.7,–,–,–,COc1ccc(N2C(=O)C(CC(=O)Nc3ccccc3)N(CCc3cccs3)C2=S)cc1 (stereo unspecified),–,–,2,–,50
–,60,41.5,–,–,–,8.7,–,9.3,–,50,50,Cc1ccc(-n2c(=O)[nH]c3c(C(N)=O)nc(-c4ccc(F)cc4F)nc32)cc1C,inactive,–,–,–,–
